A short description of the data set: Toxicity liver stage against HepG2, at 10uM. It counts as cell-based. On the set-up: test concentration 10 uM, cell line HepG2-A16-CD81EGFP. To be noted: human, HepG2-A16-CD81EGFP cells; read-out: INHIBITION
In short, it runs like this:
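Uninfected HepG2-A16-CD81EGFP cells, 3 × 10^3 per well, 1536-well, plated on prespotted compound at 10 μM final, parasite-free screening media added to match infected plates; puromycin 10 μM positive, DMSO 0.5% negative; run in parallel with 48 h PbLuc assay at 37 °C, 5% CO2; viability by CellTiter-Glo luminescence, normalized to controls.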
As to `CCN(Cc1ccc(Cl)s1)S(=O)(=O)CC`, the cytotoxicity at 10 µM was -1.11%.
Take `COCCN1CCC(CN(Cc2ccncc2)C2CCC2)CC1`: the cytotoxicity at 10 µM is -2.33%.
Next, `Cc1csc(C2CCCN(C(=O)c3cc(Cl)c[nH]3)C2)n1` (centres undefined): -8.21%; `CN1CCN(C[C@@H]2CN(Cc3c(Cl)cncc3Cl)C[C@@H]2CO)CC1`: -124%.
In the case of `CCn1cc(NC(=O)NCc2ccc(CN3CCOCC3)cc2)cn1` it was -6.63%.
In the case of `COCCN1CCN(Cc2ccc3nsnc3c2)[C@H]2CS(=O)(=O)C[C@H]21` it was -5.94%.
`CNc1nc2ncc(Cl)cc2cc1C#N`: the cytotoxicity at 10 µM came out at 5.05%.
Next, `O=C(c1ncccn1)N1C[C@H]2CCC[C@@]2(COc2ccccn2)C1`: 5.29%; `Cc1n[nH]c2c1C(c1ccsc1)SCC(=O)N2` (centres undefined): 4.21%.
Next, `CC(=O)N(Cc1ncc(C)o1)C1CCN(Cc2ccncc2Cl)C1` (centres undefined): 3.68%; `CCN1CCCN(C(=O)c2cnc(OC(C)C)c(Cl)c2)CC1`: -14.4%.
In the case of `O=S(=O)(NCC1(c2cccs2)CCOCC1)c1ccc2c(c1)OCCO2` it was -1.64%; in that of `COc1ccc(C(=O)NCC(=O)N(Cc2ccsc2)C2CC2)cc1OC`, 0.995%.
Consider `O=C1OCCN1CCOc1nc(-c2ccccc2Cl)no1`, for which the cytotoxicity at 10 µM was -11.3%.
Next, `COc1ccc(OC)c(CNCc2ccnc(N3CCCCC3)c2)c1`: 0.25%; `COc1ncccc1NC(=O)c1cccc(C)n1`: 2.3%.
Regarding `COCCC(=O)N1Cc2cnc(Cc3ccc(OC)cc3)nc2C1`, the cytotoxicity at 10 µM is -0.641%.
Next, `O=C(C1CC(c2ccccc2)=NO1)N1CCCCc2ccccc21` (centres undefined): 3.17%; `O=C(c1ccccn1)N1C[C@H]2CC[C@@H](C1)N(C(=O)Cc1cccs1)C2`: -1.13%; `Cc1cccc(OCCC(=O)N2CCN(CC(=O)NC3CC3)CC2)c1C`: 2.22%.
In the case of `O=C(CNc1ccc(F)cc1OCC(F)(F)F)NCc1ccco1` it was 7.35%; in that of `COc1cccc(S(=O)(=O)NC(=O)C2CC(c3ccccc3)=NO2)c1` (centres undefined), 3.73%; in that of `CN(C)c1cccc(C2CCCN2c2nc3c(cnn3C)c(=O)[nH]2)c1` (centres undefined), 0.91%.
In the case of `Cc1nnc(N2CCOC(C)C2)c(C#N)c1C` (centres undefined) it was -11.7%.
In the case of `COCCN1Cc2ccccc2C2(CCN(C(=O)c3ccco3)CC2)C1`, the cytotoxicity at 10 µM was 5.85%.
Next, `COCCN1CC[C@@H]2OC[C@H](C(=O)NCc3cccs3)C[C@@H]2C1`: 2.7%; `CS(=O)(=O)N1CCCc2sc(C(=O)NC3CC3)nc21`: -143%; `CCn1ncc(CN2CCC(c3ncc(Cl)cc3S(C)(=O)=O)CC2)c1C`: 3.5%.
Next, `Cc1ncc2c(n1)CN(CCCc1ccccc1)CC2`: -34.7%; `CCC(NC(=O)c1cc(NC(C)=O)ccc1Cl)c1cc(C)ccn1` (centres undefined): -16.5%.
`O=C1[C@@H]2CCN(Cc3ccoc3)C[C@@H]2OCCN1c1cccnc1`: the cytotoxicity at 10 µM was -74.6%.
With `CS(=O)(=O)N1CCCC12CCN(Cc1nccs1)C2` (centres undefined), the cytotoxicity at 10 µM is 2.26%.
Next, `NC(=O)CC1CCCCN1C(=O)c1ccc2cc[nH]c2c1` (centres undefined): -4.02%.
Next, `c1csc(CN2Cc3nc(CN4CCCC4)oc3C2)c1`: 4.59%; `Cc1nc(C)n(CC2CN(CCCOc3ccccc3)CCO2)n1` (centres undefined): -0.924%.
Next, `CN(C)c1cc(C2CCCN(S(=O)(=O)c3cn[nH]c3)C2)ccn1` (centres undefined): -0.24%; `CCCN(CC1COc2ccccc2O1)C(=O)C1=NN(C)C(=O)CC1` (centres undefined): -41%; `Cc1occc1C(=O)N1CCn2cnc(COCC3CC3)c2C1`: -6.4%.
As to `Cc1cc(C)nc(-n2nc(C)c3c2NC(=O)CSC3c2cnn(C)c2)n1` (centres undefined), the cytotoxicity at 10 µM was -36.5%.
